Test results from ChEMBL document CHEMBL1629548, “In vitro activities of tigecycline against clinical isolates of Aeromonas, Vibrio, and Salmonella species in Taiwan” (2008).

Tests used:
Aeromonas hydrophila [1] = test: Antimicrobial activity against Aeromonas hydrophila assessed as susceptible isolate by FDA method; assay type: functional
How it was run: (§1)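 Susceptibility categories assigned from tigecycline broth microdilution MICs (CLSI method, 0.03–128 μg/ml) using US FDA or EUCAST breakpoints, as named in each line.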

Aeromonas hydrophila [2] = test: Antimicrobial activity against Aeromonas hydrophila assessed as susceptible isolate by EUCAST method; assay type: functional; how it was run: as §1
Aeromonas hydrophila [3] = test: Antimicrobial activity against Aeromonas hydrophila assessed as intermediate isolate by FDA method; assay type: functional
How it was run: (§2)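 Tigecycline MICs for clinical isolates (Taiwan) were determined by broth microdilution over 0.03 to 128 μg/ml. A control strain was included, and its MICs had to fall within the recommended range. Susceptible, intermediate and resistant categories were assigned from the MICs using US FDA and EUCAST breakpoints.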

Aeromonas hydrophila [4] = test: Antimicrobial activity against Aeromonas hydrophila assessed as intermediate isolate by EUCAST method; assay type: functional; how it was run: as §1
Aeromonas caviae [5] = test: Antimicrobial activity against Aeromonas caviae assessed as susceptible isolate by FDA method; assay type: functional; how it was run: as §2
Aeromonas caviae [6] = test: Antimicrobial activity against Aeromonas caviae assessed as susceptible isolate by EUCAST method; assay type: functional; how it was run: as §1
Aeromonas caviae [7] = test: Antimicrobial activity against Aeromonas caviae assessed as intermediate isolate by FDA method; assay type: functional; how it was run: as §1
Aeromonas caviae [8] = test: Antimicrobial activity against Aeromonas caviae assessed as intermediate isolate by EUCAST method; assay type: functional; how it was run: as §2
Aeromonas caviae [9] = test: Antimicrobial activity against Aeromonas caviae assessed as resistant isolate by FDA method; assay type: functional; how it was run: as §2
Aeromonas sobria [10] = test: Antimicrobial activity against Aeromonas sobria assessed as susceptible isolate by FDA method; assay type: functional; how it was run: as §1
Aeromonas sobria [11] = test: Antimicrobial activity against Aeromonas sobria assessed as susceptible isolate by EUCAST method; assay type: functional; how it was run: as §1
Aeromonas sobria [12] = test: Antimicrobial activity against Aeromonas sobria assessed as intermediate isolate by FDA method; assay type: functional; how it was run: as §2
Aeromonas sobria [13] = test: Antimicrobial activity against Aeromonas sobria assessed as intermediate isolate by EUCAST method; assay type: functional; how it was run: as §1
[14] = Antimicrobial activity against Salmonella serotype Choleraesuis assessed as susceptible isolate by FDA method; assay type: functional, Salmonella enterica subsp. enterica serovar Choleraesuis; how it was run: as §2
[15] = Antimicrobial activity against Salmonella serotype Choleraesuis assessed as intermediate isolate by FDA method; assay type: functional, Salmonella enterica subsp. enterica serovar Choleraesuis; how it was run: as §2
[16] = Antimicrobial activity against Salmonella serotype Choleraesuis assessed as intermediate isolate by EUCAST method; assay type: functional, Salmonella enterica subsp. enterica serovar Choleraesuis; how it was run: as §2
[17] = Antimicrobial activity against Salmonella serotype Choleraesuis assessed as resistant isolate by FDA method; assay type: functional, Salmonella enterica subsp. enterica serovar Choleraesuis; how it was run: as §2
[18] = Antimicrobial activity against Salmonella serotype Choleraesuis assessed as resistant isolate by EUCAST method; assay type: functional, Salmonella enterica subsp. enterica serovar Choleraesuis; how it was run: as §2
Salmonella typhimurium [19] = test: Antimicrobial activity against Salmonella serotype Typhimurium assessed as susceptible isolate by FDA method; assay type: functional, Salmonella enterica subsp. enterica serovar Typhimurium; how it was run: as §1
Salmonella typhimurium [20] = test: Antimicrobial activity against Salmonella serotype Typhimurium assessed as susceptible isolate by EUCAST method; assay type: functional, Salmonella enterica subsp. enterica serovar Typhimurium; how it was run: as §1
Salmonella typhimurium [21] = test: Antimicrobial activity against Salmonella serotype Typhimurium assessed as intermediate isolate by FDA method; assay type: functional, Salmonella enterica subsp. enterica serovar Typhimurium; how it was run: as §1
Salmonella typhimurium [22] = test: Antimicrobial activity against Salmonella serotype Typhimurium assessed as intermediate isolate by EUCAST method; assay type: functional, Salmonella enterica subsp. enterica serovar Typhimurium; how it was run: as §1
Salmonella [23] = test: Antimicrobial activity against Salmonella serogroup O7 assessed as susceptible isolate by FDA method; assay type: functional; how it was run: as §1
Salmonella [24] = test: Antimicrobial activity against Salmonella serogroup O7 assessed as susceptible isolate by EUCAST method; assay type: functional; how it was run: as §1
Salmonella [25] = test: Antimicrobial activity against Salmonella serogroup O7 assessed as intermediate isolate by FDA method; assay type: functional; how it was run: as §1
Salmonella [26] = test: Antimicrobial activity against Salmonella serogroup O7 assessed as intermediate isolate by EUCAST method; assay type: functional; how it was run: as §1
Salmonella [27] = test: Antimicrobial activity against Salmonella serogroup O8 assessed as susceptible isolate by FDA method; assay type: functional; how it was run: as §1
Salmonella [28] = test: Antimicrobial activity against Salmonella serogroup O8 assessed as susceptible isolate by EUCAST method; assay type: functional; how it was run: as §1
Salmonella [29] = test: Antimicrobial activity against Salmonella serogroup O8 assessed as intermediate isolate by FDA method; assay type: functional; how it was run: as §1
Salmonella [30] = test: Antimicrobial activity against Salmonella serogroup O8 assessed as intermediate isolate by EUCAST method; assay type: functional; how it was run: as §1
Salmonella [31] = test: Antimicrobial activity against Salmonella serogroup O9 assessed as susceptible isolate by FDA method; assay type: functional; how it was run: as §1
Salmonella [32] = test: Antimicrobial activity against Salmonella serogroup O9 assessed as susceptible isolate by EUCAST method; assay type: functional; how it was run: as §1
Salmonella [33] = test: Antimicrobial activity against Salmonella serogroup O9 assessed as intermediate isolate by FDA method; assay type: functional; how it was run: as §1
Salmonella [34] = test: Antimicrobial activity against Salmonella serogroup O9 assessed as intermediate isolate by EUCAST method; assay type: functional; how it was run: as §2
Vibrio vulnificus [35] = test: Antimicrobial activity against Vibrio vulnificus assessed as susceptible isolate by FDA method; assay type: functional; how it was run: as §1
Vibrio vulnificus [36] = test: Antimicrobial activity against Vibrio vulnificus assessed as susceptible isolate by EUCAST method; assay type: functional; how it was run: as §1
Vibrio vulnificus [37] = test: Antimicrobial activity against Vibrio vulnificus assessed as intermediate isolate by FDA method; assay type: functional; how it was run: as §1
Vibrio vulnificus [38] = test: Antimicrobial activity against Vibrio vulnificus assessed as intermediate isolate by EUCAST method; assay type: functional; how it was run: as §2
Vibrio parahaemolyticus [39] = test: Antimicrobial activity against Vibrio parahaemolyticus assessed as susceptible isolate by FDA method; assay type: functional; how it was run: as §1
Vibrio parahaemolyticus [40] = test: Antimicrobial activity against Vibrio parahaemolyticus assessed as susceptible isolate by EUCAST method; assay type: functional; how it was run: as §1
Vibrio parahaemolyticus [41] = test: Antimicrobial activity against Vibrio parahaemolyticus assessed as intermediate isolate by FDA method; assay type: functional; how it was run: as §2
Vibrio parahaemolyticus [42] = test: Antimicrobial activity against Vibrio parahaemolyticus assessed as intermediate isolate by EUCAST method; assay type: functional; how it was run: as §1
Vibrio cholerae [43] = test: Antimicrobial activity against Vibrio cholerae non-O1 assessed as susceptible isolate by FDA method; assay type: functional; how it was run: as §2
Vibrio cholerae [44] = test: Antimicrobial activity against Vibrio cholerae non-O1 assessed as susceptible isolate by EUCAST method; assay type: functional; how it was run: as §2
Vibrio cholerae [45] = test: Antimicrobial activity against Vibrio cholerae non-O1 assessed as intermediate isolate by FDA method; assay type: functional; how it was run: as §2
Vibrio cholerae [46] = test: Antimicrobial activity against Vibrio cholerae non-O1 assessed as intermediate isolate by EUCAST method; assay type: functional; how it was run: as §2
Vibrio cholerae [47] = test: Antimicrobial activity against Vibrio cholerae non-O1 assessed as resistant isolate by FDA method; assay type: functional; how it was run: as §2
Vibrio cholerae [48] = test: Antimicrobial activity against Vibrio cholerae non-O1 assessed as resistant isolate by EUCAST method; assay type: functional; how it was run: as §2
Aeromonas hydrophila [49] = test: Antimicrobial activity against Aeromonas hydrophila assessed as susceptibility level by disk diffusion method; assay type: functional
How it was run: (§3)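 Cefotaxime and ciprofloxacin susceptibility taken from routine clinical laboratory reports; disk diffusion per CLSI guidelines.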

Aeromonas caviae [50] = test: Antimicrobial activity against Aeromonas caviae assessed as susceptibility level by disk diffusion method; assay type: functional; how it was run: as §3
Aeromonas sobria [51] = test: Antimicrobial activity against Aeromonas sobria assessed as susceptibility level by disk diffusion method; assay type: functional; how it was run: as §3

Measured: Activity

CN(C)c1cc(NC(=O)CNC(C)(C)C)c(O)c2c1C[C@H]1C[C@H]3[C@H](N(C)C)C(O)=C(C(N)=O)C(=O)[C@@]3(O)C(O)=C1C2=O [TIGECYCLINE]
96.8%: Aeromonas caviae [6]
100%: Aeromonas hydrophila [1] | Aeromonas sobria [10] | Aeromonas sobria [11] | [14] | Salmonella typhimurium [19] | Salmonella [23] | Salmonella [24] | Salmonella [27] | Salmonella [28] | Salmonella [31] | Salmonella [32] | Vibrio vulnificus [35] | Vibrio vulnificus [36] | Vibrio parahaemolyticus [39] | Vibrio parahaemolyticus [40] | Vibrio cholerae [43] | Vibrio cholerae [44]
98.4%: Aeromonas caviae [5] | Salmonella typhimurium [20]
98.8%: Aeromonas hydrophila [2]
1.6%: Aeromonas caviae [7] | Aeromonas caviae [8] | [16] | Salmonella typhimurium [22]
1.2%: Aeromonas hydrophila [4]
not listed: Aeromonas hydrophila [49] | Aeromonas caviae [50] | Aeromonas sobria [51]
0%: all other assays above

CO/N=C(\C(=O)N[C@@H]1C(=O)N2C(C(=O)O)=C(COC(C)=O)CS[C@H]12)c1csc(N)n1 [CEFOTAXIME]
73%: Aeromonas caviae [50]
95%: Aeromonas sobria [51]
79%: Aeromonas hydrophila [49]
